# Source: ChEMBL document CHEMBL1255475, “Mutant prevention concentrations of four carbapenems against gram-negative rods” (2010)
# Assays:
# Assay type in all cases: functional
# [1] = tested on: Klebsiella pneumoniae; assay: Antibacterial activity against beta-lactamase-positive ESBL-negative Klebsiella pneumoniae E472 incubated up to 7 days by agar dilution method; details: E472, 168 h
# [2] = tested on: Klebsiella pneumoniae; assay: Antibacterial activity against beta-lactamase-positive ESBL-negative Klebsiella pneumoniae E474 incubated up to 7 days by agar dilution method; details: E474, 168 h
# [3] = tested on: Klebsiella pneumoniae; assay: Antibacterial activity against beta-lactamase-positive ESBL-negative Klebsiella pneumoniae E479 incubated up to 7 days by agar dilution method; details: E479, 168 h
# Outline: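 MPC determination: overnight cultures on blood trypticase soy agar at 35°C in air were resuspended in 0.9% saline, and CFU were counted on drug-free Mueller-Hinton agar. […] Growth was retested by agar dilution to confirm mutants. MPC was the lowest concentration preventing resistant-mutant growth.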
# [4] = tested on: Klebsiella pneumoniae; assay: Antibacterial activity against beta-lactamase-positive ESBL-negative Klebsiella pneumoniae E473 incubated up to 7 days by agar dilution method; details: E473, 168 h
# [5] = tested on: Klebsiella pneumoniae; assay: Antibacterial activity against beta-lactamase-negative Klebsiella pneumoniae E417 incubated up to 7 days by agar dilution method; details: E417, 168 h
# Outline: (§1)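 MIC by CLSI agar dilution, with quality-control strains in each run. Beta-lactamase status was set by 30 μg cefazolin Kirby-Bauer disk diffusion. ESBL status was set by cefotaxime and ceftazidime disks (30 μg) with and without clavulanic acid (10 μg).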
# [6] = tested on: Escherichia coli; assay: Antibacterial activity against beta-lactamase-negative Escherichia coli E347 incubated up to 7 days by agar dilution method; details: E347, 168 h
# [7] = tested on: Escherichia coli; assay: Antibacterial activity against beta-lactamase-negative Escherichia coli E350 […] by agar dilution method
# [8] = tested on: Escherichia coli; assay: Antibacterial activity against beta-lactamase-positive ESBL-positive Escherichia coli E458 incubated up to 7 days by agar dilution method; details: E458, 168 h; outline: as §1
# [9] = tested on: Escherichia coli; assay: Antibacterial activity against beta-lactamase-positive ESBL-positive Escherichia coli E450 incubated up to 7 days by agar dilution method; details: E450, 168 h; outline: as §1
# [10] = tested on: Escherichia coli; assay: Antibacterial activity against beta-lactamase-positive ESBL-positive Escherichia coli E456 incubated up to 7 days by agar dilution method; details: E456, 168 h; outline: as §1
# [11] = tested on: Escherichia coli; assay: Antibacterial activity against beta-lactamase-positive ESBL-negative Escherichia coli E483 […] by agar dilution method
# [12] = tested on: Escherichia coli; assay: Antibacterial activity against beta-lactamase-positive ESBL-negative Escherichia coli E484 incubated up to 7 days by agar dilution method; details: E484, 168 h
# [13] = tested on: Klebsiella pneumoniae; assay: Antibacterial activity against beta-lactamase-negative Klebsiella pneumoniae E359 incubated up to 7 days by agar dilution method; details: E359, 168 h
# [14] = tested on: Klebsiella pneumoniae; assay: Antibacterial activity against beta-lactamase-negative Klebsiella pneumoniae E418 incubated up to 7 days by agar dilution method; details: E418, 168 h
# [15] = tested on: Klebsiella pneumoniae; assay: Antibacterial activity against beta-lactamase-positive ESBL-positive Klebsiella pneumoniae E475 assessed as mutant prevention concentration after overnight incubation
# Outline: (§2)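 Overnight growth on blood trypticase soy agar (35°C, air) was resuspended in 0.9% saline and counted on drug-free Mueller-Hinton agar. […] Colonies were retested by agar dilution to confirm mutants. MPC was the lowest concentration preventing resistant-mutant growth.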
# [16] = tested on: Klebsiella pneumoniae; assay: Antibacterial activity against beta-lactamase-positive ESBL-negative Klebsiella pneumoniae E481 assessed as mutant prevention concentration after overnight incubation; outline: as §2
# [17] = tested on: Klebsiella pneumoniae; assay: Antibacterial activity against beta-lactamase-positive ESBL-negative Klebsiella pneumoniae E511 assessed as mutant prevention concentration after overnight incubation; outline: as §2
# [18] = tested on: Escherichia coli; assay: Antibacterial activity against beta-lactamase-negative Escherichia coli E344 assessed as mutant prevention concentration after overnight incubation
# [19] = tested on: Escherichia coli; assay: Antibacterial activity against beta-lactamase-negative Escherichia coli E345 assessed as mutant prevention concentration after overnight incubation
# [20] = tested on: Escherichia coli; assay: Antibacterial activity against beta-lactamase-negative Escherichia coli E346 assessed as mutant prevention concentration after overnight incubation
# [21] = tested on: Escherichia coli; assay: Antibacterial activity against beta-lactamase-negative Escherichia coli E347 assessed as mutant prevention concentration after overnight incubation
# [22] = tested on: Escherichia coli; assay: Antibacterial activity against beta-lactamase-negative Escherichia coli E424 assessed as mutant prevention concentration after overnight incubation
# [23] = tested on: Escherichia coli; assay: Antibacterial activity against beta-lactamase-positive ESBL-positive Escherichia coli E450 assessed as mutant prevention concentration after overnight incubation; outline: as §2
# [24] = tested on: Escherichia coli; assay: Antibacterial activity against beta-lactamase-positive ESBL-positive Escherichia coli E452 assessed as mutant prevention concentration after overnight incubation; outline: as §2
# [25] = tested on: Escherichia coli; assay: Antibacterial activity against beta-lactamase-positive ESBL-positive Escherichia coli E459 assessed as mutant prevention concentration after overnight incubation; outline: as §2
# [26] = tested on: Escherichia coli; assay: Antibacterial activity against beta-lactamase-positive ESBL-positive Escherichia coli E460 assessed as mutant prevention concentration after overnight incubation; outline: as §2
# [27] = tested on: Klebsiella pneumoniae; assay: Antibacterial activity against beta-lactamase-negative Klebsiella pneumoniae E357 assessed as mutant prevention concentration after overnight incubation
# [28] = tested on: Klebsiella pneumoniae; assay: Antibacterial activity against beta-lactamase-negative Klebsiella pneumoniae E358 assessed as mutant prevention concentration after overnight incubation
# [29] = tested on: Klebsiella pneumoniae; assay: Antibacterial activity against beta-lactamase-negative Klebsiella pneumoniae E361 assessed as mutant prevention concentration after overnight incubation
# [30] = tested on: Acinetobacter baumannii; assay: Antibacterial activity against Acinetobacter baumannii A931 assessed as mutant prevention concentration after overnight incubation
# [31] = tested on: Acinetobacter baumannii; assay: Antibacterial activity against Acinetobacter baumannii A897 assessed as mutant prevention concentration after overnight incubation
# [32] = tested on: Acinetobacter baumannii; assay: Antibacterial activity against Acinetobacter baumannii A885 assessed as mutant prevention concentration after overnight incubation
# [33] = tested on: Acinetobacter baumannii; assay: Antibacterial activity against Acinetobacter baumannii A891 assessed as mutant prevention concentration after overnight incubation
# [34] = tested on: Acinetobacter baumannii; assay: Antibacterial activity against Acinetobacter baumannii A903 assessed as mutant prevention concentration after overnight incubation
# [35] = tested on: Pseudomonas aeruginosa; assay: Antibacterial activity against Pseudomonas aeruginosa P332 assessed as mutant prevention concentration after overnight incubation
# [36] = tested on: Pseudomonas aeruginosa; assay: Antibacterial activity against Pseudomonas aeruginosa P373 assessed as mutant prevention concentration after overnight incubation
# [37] = tested on: Pseudomonas aeruginosa; assay: Antibacterial activity against Pseudomonas aeruginosa P327 assessed as mutant prevention concentration after overnight incubation
# [38] = tested on: Pseudomonas aeruginosa; assay: Antibacterial activity against Pseudomonas aeruginosa P328 assessed as mutant prevention concentration after overnight incubation
# [39] = tested on: Pseudomonas aeruginosa; assay: Antibacterial activity against Pseudomonas aeruginosa P352 assessed as mutant prevention concentration after overnight incubation
# [40] = tested on: Pseudomonas aeruginosa; assay: Antibacterial activity against Pseudomonas aeruginosa P340 assessed as mutant prevention concentration after overnight incubation
# [41] = tested on: Pseudomonas aeruginosa; assay: Antibacterial activity against Pseudomonas aeruginosa P363 assessed as mutant prevention concentration after overnight incubation
# [42] = tested on: Acinetobacter baumannii; assay: Antibacterial activity against Acinetobacter baumannii A851 assessed as mutant prevention concentration after overnight incubation
# [43] = tested on: Acinetobacter baumannii; assay: Antibacterial activity against Acinetobacter baumannii A911 assessed as mutant prevention concentration after overnight incubation
# [44] = tested on: Acinetobacter baumannii; assay: Antibacterial activity against Acinetobacter baumannii A849 assessed as mutant prevention concentration after overnight incubation
# [45] = tested on: Acinetobacter baumannii; assay: Antibacterial activity against Acinetobacter baumannii A896 assessed as mutant prevention concentration after overnight incubation
# [46] = tested on: Acinetobacter baumannii; assay: Antibacterial activity against Acinetobacter baumannii A928 assessed as mutant prevention concentration after overnight incubation
smiles,measurement,setting,value
C[C@@H](O)[C@H]1C(=O)N2C(C(=O)O)=C(S[C@@H]3CN[C@H](C(=O)Nc4cccc(C(=O)O)c4)C3)[C@H](C)[C@H]12,MIC,[1],8 µg/mL
same,MIC,[2],4 µg/mL
same,MIC,[3],8 µg/mL
same,MIC,[4],8 µg/mL
same,MIC,[5],0.008 µg/mL
same,MIC,[6],0.008 µg/mL
same,MIC,[7],0.016 µg/mL
same,MIC,[8],0.03 µg/mL
same,MIC,[9],0.03 µg/mL
same,MIC,[10],0.125 µg/mL
same,MIC,[11],4 µg/mL
same,MIC,[12],8 µg/mL
same,MIC,[13],0.016 µg/mL
same,MIC,[14],0.06 µg/mL
same,MPC,[15],16 µg/mL
same,MPC,[16],8 µg/mL
same,MPC,[17],64 µg/mL
same,MPC,[18],0.03 µg/mL
same,MPC,[19],0.03 µg/mL
same,MPC,[20],0.03 µg/mL
same,MPC,[21],0.03 µg/mL
same,MPC,[22],0.06 µg/mL
same,MPC,[23],1 µg/mL
same,MPC,[24],0.25 µg/mL
same,MPC,[25],0.06 µg/mL
same,MPC,[26],0.5 µg/mL
same,MPC,[27],0.03 µg/mL
same,MPC,[28],0.03 µg/mL
same,MPC,[29],0.06 µg/mL
C[C@@H](O)[C@H]1C(=O)N2C(C(=O)O)=C(S[C@@H]3CN[C@H](CNS(N)(=O)=O)C3)[C@H](C)[C@H]12 [DORIPENEM],MIC,[1],2 µg/mL
same,MIC,[2],2 µg/mL
same,MIC,[3],4 µg/mL
same,MIC,[4],2 µg/mL
same,MIC,[5],0.06 µg/mL
same,MIC,[6],0.03 µg/mL
same,MIC,[7],0.06 µg/mL
same,MIC,[8],0.03 µg/mL
same,MIC,[9],0.03 µg/mL
same,MIC,[10],0.03 µg/mL
same,MIC,[11],0.25 µg/mL
same,MIC,[12],2 µg/mL
same,MIC,[13],0.06 µg/mL
same,MIC,[14],0.125 µg/mL
same,MPC,[30],2 µg/mL
same,MPC,[31],1 µg/mL
same,MPC,[32],8 µg/mL
same,MPC,[33],2 µg/mL
same,MPC,[34],4 µg/mL
same,MPC,[15],16 µg/mL
same,MPC,[16],8 µg/mL
same,MPC,[17],>64 µg/mL
same,MPC,[35],>4 µg/mL
same,MPC,[36],>4 µg/mL
same,MPC,[37],4 µg/mL
same,MPC,[38],4 µg/mL
same,MPC,[39],2 µg/mL
same,MPC,[40],1 µg/mL
same,MPC,[41],4 µg/mL
same,MPC,[42],16 µg/mL
same,MPC,[43],8 µg/mL
same,MPC,[44],16 µg/mL
same,MPC,[45],1 µg/mL
same,MPC,[46],1 µg/mL
same,MPC,[18],0.06 µg/mL
same,MPC,[19],0.06 µg/mL
same,MPC,[20],0.06 µg/mL
same,MPC,[21],0.06 µg/mL
same,MPC,[22],0.06 µg/mL
same,MPC,[23],0.125 µg/mL
same,MPC,[24],0.125 µg/mL
same,MPC,[25],0.125 µg/mL
same,MPC,[26],0.125 µg/mL
same,MPC,[27],0.125 µg/mL
same,MPC,[28],0.125 µg/mL
same,MPC,[29],0.125 µg/mL
C[C@@H](O)[C@H]1C(=O)N2C(C(=O)O)=C(SCCNC=N)C[C@H]12 [IMIPENEM ANHYDROUS],MPC,[30],1 µg/mL
same,MPC,[31],1 µg/mL
same,MPC,[32],8 µg/mL
same,MPC,[33],1 µg/mL
same,MPC,[34],1 µg/mL
same,MPC,[15],16 µg/mL
same,MPC,[16],16 µg/mL
same,MPC,[17],64 µg/mL
same,MPC,[35],16 µg/mL
same,MPC,[36],32 µg/mL
same,MPC,[37],16 µg/mL
same,MPC,[38],32 µg/mL
same,MPC,[39],32 µg/mL
same,MPC,[40],2 µg/mL
same,MPC,[41],32 µg/mL
same,MPC,[42],8 µg/mL
same,MPC,[43],8 µg/mL
same,MPC,[44],64 µg/mL
same,MPC,[45],1 µg/mL
same,MPC,[46],1 µg/mL
same,MPC,[18],0.5 µg/mL
same,MPC,[19],0.5 µg/mL
same,MPC,[20],0.5 µg/mL
same,MPC,[21],0.5 µg/mL
same,MPC,[22],0.5 µg/mL
same,MPC,[23],0.5 µg/mL
same,MPC,[24],0.5 µg/mL
same,MPC,[25],0.5 µg/mL
same,MPC,[26],0.5 µg/mL
same,MPC,[27],1 µg/mL
same,MPC,[28],0.5 µg/mL
same,MPC,[29],1 µg/mL
